Experimental data published in ChEMBL document CHEMBL4049390, “Combination of amino acid/dipeptide with ligustrazine-betulinic acid as antitumor agents” (Eur J Med Chem, 2017).
Active and inactive are the calls of the source. The calls are words filed in the database; no cut-off is given here.

Columns and labels:
HepG2 [1] = experiment: Induction of apoptosis in human HepG2 cells assessed as nuclear fragmentation at 1.5 to 6 uM after 72 hrs by Giemsa staining based fluorescent microscopic method; type: functional, cell-based
Method in brief: (§1)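 HepG2 cells were seeded at 4×10^3 cells/well in 6-well plates overnight, then treated at 1.5, 3 or 6 µM for 72 h. Cells were washed in PBS, fixed in cold methanol, stained with 6% Giemsa for 5 min, rinsed with water and dried. Morphology was examined microscopically at 200×, with apoptotic cells marked in representative fields.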

HepG2 [2] = experiment: Induction of apoptosis in human HepG2 cells assessed as necrotic cells at 3 uM after 72 hrs by Annexin-V-FITC/propidium iodide staining based flow cytometry (reference value: 0.5%); type: functional
HepG2 [3] = experiment: Induction of apoptosis in human HepG2 cells assessed as early apoptotic cells at 3 uM after 72 hrs by Annexin-V-FITC/propidium iodide staining based flow cytometry (reference value: 3.7%); type: functional
BGC-823 = experiment: Potency index, ratio of cisplatin IC50 to compound IC50 for human BGC823 cells; type: functional
Method in brief: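 Ratios were calculated from MTT IC50 values (72 h exposure, A490 read-out, n = 3). Potency index = cisplatin IC50 / compound IC50. Therapeutic index = MDCK IC50 / tumour-line IC50.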

HepG2 [4] = experiment: Induction of apoptosis in human HepG2 cells assessed as nuclear fragmentation after 72 hrs by DAPI staining based fluorescent microscopic method; type: functional, cell-based
Method in brief: (§2)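 HepG2 cells were plated at 4×10^3 cells/well in six-well plates and grown 12 h, then treated at 1.5, 3 or 6 µM for 72 h. Cells were washed in PBS, fixed in 4% paraformaldehyde and stained with 1 mg/mL DAPI for 1 min in the dark. Nuclei were viewed by fluorescence microscopy at 200×.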

HepG2 [5] = experiment: Induction of apoptosis in human HepG2 cells assessed as increase in intracellular calcium level by measuring mean fluorescence intensity after 72 hrs by Fluo-3AM dye based flow cytometry; type: functional, cell-based
Method in brief: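 Intracellular Ca2+: HepG2 cells (1×10^5/well, 6-well) were grown 24 h, then treated at 2, 3 or 4 µM for 72 h. Cells were harvested, washed in cold PBS and resuspended in HBSS with 10 µM Fluo-3AM for 30 min at 37 °C in the dark. Flow cytometry used 488 nm excitation; the read-out is mean fluorescence intensity.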

HepG2 [6] = experiment: Induction of apoptosis in human HepG2 cells assessed as viable cells at 3 uM after 72 hrs by Annexin-V-FITC/propidium iodide staining based flow cytometry (reference value: 93.2%); type: functional; details: HepG2, 72 h, read-out: Activity
HepG2 [7] = experiment: Induction of apoptosis in human HepG2 cells assessed as chromatin margination at 1.5 uM after 72 hrs by Giemsa staining based fluorescent microscopic method; type: functional, cell-based; method in brief: as §1
HepG2 [8] = experiment: Induction of apoptosis in human HepG2 cells assessed as viable cells at 4 uM after 72 hrs by Annexin-V-FITC/propidium iodide staining based flow cytometry (reference value: 93.2%); type: functional; details: HepG2, 72 h, read-out: Activity
HepG2 [9] = experiment: Induction of apoptosis in human HepG2 cells assessed as nuclear condensation after 72 hrs by DAPI staining based fluorescent microscopic method; type: functional, cell-based; method in brief: as §2

Compound: C=C(C)[C@@H]1CC[C@]2(C(=O)OCc3nc(C)c(C)nc3C)CC[C@]3(C)[C@H](CC[C@@H]4[C@@]5(C)CC[C@H](OC(=O)[C@H](C)NC(=O)CNC)C(C)(C)[C@@H]5CC[C@]43C)[C@@H]12
- Activity (HepG2 [1]): Active
- Activity (HepG2 [2]): 1.2%
- Activity (HepG2 [3]): 11.3%
- Ratio IC50 (BGC-823): 2
- Activity (HepG2 [4]): Dose-dependent effect
- Activity (HepG2 [5]): Dose-dependent effect
- viability at 3 µM (HepG2 [6]): 81%
- Activity (HepG2 [7]): Active
- viability at 4 µM (HepG2 [8]): 62.2%
- Activity (HepG2 [9]): Dose-dependent effect
